B1: NELF-E aptamer (parent)
chain: CCCAACGACUGCCGAGCGAGAUUACGCUUGAGCGCCCCACUGAGGAUGCCCACGGGCGAUUGGGGCACGG

Variants of: B1
Test: HiTS-RAP
Settings: with NELF-E (Drosophila)
In short: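 Kd came from weighted Hill fits to the first binding curve, with intensities normalised to sequencing intensity and averaged per sequence, keeping only fits whose variance was below 1,000,000. That curve was imaged on an Illumina GAIIx flowcell, where sequenced aptamer DNA templates with a T7 promoter and ter site had been transcribed in situ by T7 RNA polymerase and halted by GST-Tus (30 minutes, 37°C). Before each image, clusters equilibrated for 30 minutes at room temperature with NELF-E-mOrange at 0.064 to 1000 nM in HEPES binding buffer.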

First: CCCAACGACUGCGGAGCGAGAUUACGCUUGAGCGCCCCACUGAGGAUGCCCACGGGCGUUUGGGGCACGG [C13G A59U]
Second: CCCAACGACUGCGGAGCGAGAUUACGCUUGAGCGCCCCACUGAGGAUACCCACGGGCGAUUGGGGCACGG [C13G G48A]
The Kd of the first is 3.8-fold higher: 42.1 nM for the first, 11 nM for the second.

CCCAACGACUGCGGAGCGAGAUUACGCUUGAGCGCCCCACUGAGGAUUCCCACGGGCGAUUGGGGCACGG [C13G G48U] and CCCAACGACUGCGGAGCGAGAUUACGCUUGAGCGCCCCACUGAGGAUGCCCACGGGCGAUUGGUGCACGG [C13G G64U] are within 1.5-fold of each other in Kd: 6.97 nM for the first, 8.93 nM for the second.

CCCAACGACUGCGGAGCGAGAUUACGCUUGAGCGCCCCACUGAGGAUGCCCACGGGCGAUUGGAGCACGG [C13G G64A] and CCCAACGACUGCGGAGCGAGAUUACGCUUGAGCGCCCCACUGAGGAUGCCCACGGGCGAUUGGCGCACGG [C13G G64C] are within 1.5-fold of each other in Kd: 6.69 nM for the first, 5.83 nM for the second.

CCCAACGACUGCGGAGCGAGAUUACGCUUGAGCGCCCCACUGAGGAUGCCCACGAGCGAUUGGGGCACGG [C13G G55A] and CCCAACGACUGCGGAGCGAGAUUACGCUUGAGCGCCCCACUGAGGAUGCCCACGUGCGAUUGGGGCACGG [C13G G55U] are within 1.5-fold of each other in Kd: 6.77 nM for the first, 7.38 nM for the second.

CCCAACGACUGCGGAGCGAGAUUACGCUUGAGCGCCCCACUGAGGAUGCCCACGCGCGAUUGGGGCACGG [C13G G55C] and CCCAACGACUGCGGAGCGAUAUUACGCUUGAGCGCCCCACUGAGGAUGCCCACGGGCGAUUGGGGCACGG [C13G G20U] are within 1.5-fold of each other in Kd: 7.94 nM for the first, 6.39 nM for the second.

Going from CCCAACGACUGCGGAGCGAAAUUACGCUUGAGCGCCCCACUGAGGAUGCCCACGGGCGAUUGGGGCACGG [C13G G20A] to CCCAACGACUGCGGAGCGAGAUUACGCUUGAGCGCCCCACUGAGGAUGCCCACGGGCGAUUAGGGCACGG [C13G G62A], the Kd rises from 7.5 nM to 32.4 nM (4.3-fold).

CCCAACGACUGCGGAGCGAGAUUACGCUUGAGCGCCCCACUGAGGAUGCCCACGGGCGAUUUGGGCACGG [C13G G62U] and CCCAACGACUGCGGAGCGAGAUUACGCUAGAGCGCCCCACUGAGGAUGCCCACGGGCGAUUGGGGCACGG [C13G U29A] are within 1.5-fold of each other in Kd: 7.22 nM for the first, 4.9 nM for the second.

CCCAACGACUGCGGAGCGAGAUUACGCUCGAGCGCCCCACUGAGGAUGCCCACGGGCGAUUGGGGCACGG [C13G U29C] and CCCAACGACUGCGGAGCGAGAUUACGCUGGAGCGCCCCACUGAGGAUGCCCACGGGCGAUUGGGGCACGG [C13G U29G] are within 1.5-fold of each other in Kd: 4.94 nM for the first, 4.95 nM for the second.

CCCAACGACUGCGGAGCGAGAUUACGCUUGAGUGCCCCACUGAGGAUGCCCACGGGCGAUUGGGGCACGG [C13G C33U] and CCCAACGACUGCGGAGCGAGAUUACGCUUGAGGGCCCCACUGAGGAUGCCCACGGGCGAUUGGGGCACGG [C13G C33G] are within 1.5-fold of each other in Kd: 5.79 nM for the first, 6.05 nM for the second.

First: CCCAACGACUGCGGAGCGAGAUUACGCUUGAGCGCCCCACUGAGGAUGUCCACGGGCGAUUGGGGCACGG [C13G C49U]
Second: CCCAACGACUGCGGAGCGAGAUUACGCUUGAGCGCCCCACUGAGUAUGCCCACGGGCGAUUGGGGCACGG [C13G G45U]
The Kd of the first is 4.7-fold higher: 31.9 nM for the first, 6.75 nM for the second. The second binds more tightly here.

Going from CCCAACGACUGCGGAGCGAGAUUACGCUUGAGCGCCCCACUGAGGAUGCUCACGGGCGAUUGGGGCACGG [C13G C50U] to CCCAACGACUGCGGAGCGAGAUUACGCUUGAGCGCCCCACUGAGGAUGCCCACGGGCGAUUGUGGCACGG [C13G G63U], the Kd falls from 14.7 nM to 7.98 nM (1.8-fold). The second binds more tightly here.

Going from CCCAACGACUGCGGAGCGAGAUUACGCUUGAGCGCCCCACUGAGGAUGCCCACGGGCGAUUGAGGCACGG [C13G G63A] to CCCAACGACUGCGGAGCGAGAUUACGCUUGAGCGCCCCACUAAGGAUGCCCACGGGCGAUUGGGGCACGG [C13G G42A], the Kd rises from 20.2 nM to 49 nM (2.4-fold).

CCCAACGACUGCGGAGCGAGAUUACGCUUGAGCGCCCCACUUAGGAUGCCCACGGGCGAUUGGGGCACGG [C13G G42U] and CCCAACGACUGCGGAGCGAGAUUACACUUGAGCGCCCCACUGAGGAUGCCCACGGGCGAUUGGGGCACGG [C13G G26A] are within 1.5-fold of each other in Kd: 5.35 nM for the first, 4.79 nM for the second.

CCCAACGACUGCGGAGCGAGAUUACUCUUGAGCGCCCCACUGAGGAUGCCCACGGGCGAUUGGGGCACGG [C13G G26U] and CCCAACGACUGCGUAGCGAGAUUACGCUUGAGCGCCCCACUGAGGAUGCCCACGGGCGAUUGGGGCACGG [C13G G14U] are within 1.5-fold of each other in Kd: 5.51 nM for the first, 5.85 nM for the second.

CCCAACGACUGCGCAGCGAGAUUACGCUUGAGCGCCCCACUGAGGAUGCCCACGGGCGAUUGGGGCACGG [C13G G14C] and CCCAACGACUGCGAAGCGAGAUUACGCUUGAGCGCCCCACUGAGGAUGCCCACGGGCGAUUGGGGCACGG [C13G G14A] are within 1.5-fold of each other in Kd: 7.7 nM for the first, 6.02 nM for the second.

Going from CCCAACGACUGCGGAGCGAGAUUACGCUUGAGCGCCCCACGGAGGAUGCCCACGGGCGAUUGGGGCACGG [C13G U41G] to CCCAACGACUGCGGAGCGAGAUUACGCUUGAGCGCCCCACCGAGGAUGCCCACGGGCGAUUGGGGCACGG [C13G U41C], the Kd rises from 5.26 nM to 64.2 nM (12-fold). The first binds more tightly here.

Going from CCCAACGACUGCGGAGCGAGAUUACGCUUGAGCGCCCCACAGAGGAUGCCCACGGGCGAUUGGGGCACGG [C13G U41A] to CCCAACGACUGCGGAGCGAGAUUACGCUUGAGCGCCCCACUGAGGAUGCCCACGGACGAUUGGGGCACGG [C13G G56A], the Kd falls from 83.4 nM to 6.97 nM (12-fold).

CCCAACGACUGCGGAGCGAGAUUACGCUUGAGCGCCCCACUGAGGAUGCCCACGGUCGAUUGGGGCACGG [C13G G56U] and CCCAACGACUGCGGAGCGAGAUUACGCUUGAGCGCCCUACUGAGGAUGCCCACGGGCGAUUGGGGCACGG [C13G C38U] are within 1.5-fold of each other in Kd: 4.87 nM for the first, 6.55 nM for the second.

CCCAACGACUGCGGAGCGAGACUACGCUUGAGCGCCCCACUGAGGAUGCCCACGGGCGAUUGGGGCACGG [C13G U22C] and CCCAACGACUGCGGAGCGAGAGUACGCUUGAGCGCCCCACUGAGGAUGCCCACGGGCGAUUGGGGCACGG [C13G U22G] are within 1.5-fold of each other in Kd: 4.85 nM for the first, 5.27 nM for the second.

— the RNAGym collection of RNA variant scans (doi:10.1038/nmeth.2970)
